PubChem BioAssay AID720574 (Broad Institute, 2013)
Values joined by “and” are separate entries in the source; they are usually repeats but may differ in a detail not shown here. Identical values can stand only once. Out of some 96,000 compounds screened, about 140 (0.15%) were called active.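 The calls were made as follows: active = mean replicate inhibition above about 25%, with at least 55% of replicates also reaching it (limit read from the data, passing the limit was not always enough); inconclusive = only one of those two conditions met; inactive = neither condition met.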 Only a selection was taken, and actives are over-represented in it overall. Some structures have more than one record in an assay (separate samples or runs), and their calls can disagree.

molecular target: Lysine-specific demethylase 4C (Homo sapiens) (UniProt Q9H3R0); experiment: inhibitors of GASC-1 (KDM4C) histone demethylase, primary screen, biochemical, single concentration HTS (AID 720574); conditions: GST-KDM4C 2-372, H3K9me3 peptide, LANCE TR-FRET; at 12.5 µM; stronger effect = higher value
Sequence (Q9H3R0 2-372 limits assumed): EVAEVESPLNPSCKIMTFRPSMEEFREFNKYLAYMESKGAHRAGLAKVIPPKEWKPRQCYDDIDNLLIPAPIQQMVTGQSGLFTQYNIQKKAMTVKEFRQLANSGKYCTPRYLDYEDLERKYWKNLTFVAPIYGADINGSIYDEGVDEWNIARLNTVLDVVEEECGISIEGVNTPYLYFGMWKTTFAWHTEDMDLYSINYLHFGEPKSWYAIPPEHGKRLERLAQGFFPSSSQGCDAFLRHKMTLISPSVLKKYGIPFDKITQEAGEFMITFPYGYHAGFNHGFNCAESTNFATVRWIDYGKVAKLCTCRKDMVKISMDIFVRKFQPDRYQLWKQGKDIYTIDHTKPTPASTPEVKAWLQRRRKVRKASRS
Procedure, shortened: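 Test system: N-terminal GST-fused human GASC-1 (KDM4C) fragment, residues 2-372; quantity: GASC-1 enzyme at 10 nM final in reaction; dosing: single dose; schedule: 30 min demethylation and 1 h detection at room temperature; signal: LANCE TR-FRET, excitation 340 nm, emissions 618 and 671 nm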

Structure (SMILES)	inhibition
CCCC(=O)N1CCC2(CC1)CN[C@H](CO)c1[nH]c3cc(OC)ccc3c12	-0.39% (inactive)
CCNC(=O)Nc1ccc2c(c1)C(=O)N(C)[C@H]1CC[C@@H](CC(=O)N[C@@H](C)c3ccccc3)O[C@H]1CO2	0.198% (inactive)
C[C@H](CO)N1C[C@H](C)[C@H](CN(C)CC2CCCCC2)OCCCC[C@H](C)Oc2ccc(NS(=O)(=O)c3ccc(F)cc3)cc2C1=O	-1.51% (inactive)
COc1ccc2c3c(n(C)c2c1)[C@H](CO)N(C(=O)NC(C)C)CC31CCN(C(=O)NC(C)C)CC1	0.238% (inactive)
CCC(=O)N1CC(=O)N2[C@H](CO)[C@@H](c3ccc(-c4ccc(C(=O)N(C)C)cc4)cc3)[C@@H]2C1	-0.23% (inactive)
COc1ccccc1S(=O)(=O)N[C@H]1CC[C@@H](CC(=O)NCc2cc(F)cc(F)c2)O[C@H]1CO	-1.06% (inactive)
COc1cccc(S(=O)(=O)N[C@@H]2C=C[C@H](CC(=O)NC3CCC3)O[C@@H]2CO)c1	-0.615% (inactive)
CO[C@H]1CN(C)C(=O)c2ccc(NC(=O)C3CCC3)cc2OC[C@H](C)NC[C@@H]1C	-0.842% (inactive)
COc1ccc(-c2cn(CC[C@H]3CC[C@@H](N)[C@H](CO)O3)nn2)cc1	-0.108% (inactive)
COc1cccc(-c2ccc3n(c2=O)C[C@@H]2[C@@H](CO)[C@H](C(=O)NC4CCC4)[C@H]3N2C)c1	1.02% (inactive)
O=C(Nc1ccccc1F)N[C@@H]1CC[C@@H](CCNC(=O)C2CC2)O[C@H]1CO	-1.05% (inactive)
C[C@H]1CCCCO[C@H](CN(C)C(=O)Nc2ccc(F)cc2)[C@@H](C)CN([C@@H](C)CO)C(=O)c2cc(NC(=O)CCC(F)(F)F)ccc2O1	1.63% (inactive)
O=C(c1cnccn1)N1CC(=O)N2[C@H](C1)[C@@H](c1ccc(C#CC3CCCC3)cc1)[C@@H]2CO	7.28% (inactive)
COc1ccc2c3c(n(C)c2c1)[C@@H](CO)N(C(=O)Nc1ccc(F)cc1)CC31CN(C(=O)NC(C)C)C1	-0.434% (inactive)
COc1ccccc1S(=O)(=O)N[C@@H]1CC[C@@H](CCn2cc(C3CCCCC3)nn2)O[C@H]1CO	0.124% (inactive)
C[C@H](CO)N1C[C@H](C)[C@@H](CN(C)Cc2ccc(Oc3ccccc3)cc2)Oc2ccc(NS(=O)(=O)c3ccc(F)cc3)cc2CC1=O	-2.45% (inactive)
COc1cccc(C(=O)Nc2ccc3c(c2)C(=O)N(C)[C@@H]2CC[C@@H](CC(=O)NCCCN4CCOCC4)O[C@@H]2CO3)c1	-0.807% (inactive)
O=C(C[C@@H]1CC[C@@H]2[C@H](COC[C@H](O)CN2Cc2cccc(C(F)(F)F)c2)O1)NCc1ccc(F)cc1	3.72% (inactive)
COc1ccccc1C#Cc1cnc2c(c1)C(=O)N([C@H](C)CO)C[C@H](C)[C@H](CN(C)S(=O)(=O)c1cn(C)cn1)O2	-1.15% (inactive)
CC(C)(C)[S@](=O)N1Cc2cc(C(=O)N[C@@H]3CCN(Cc4ccccc4)C3)nc(-c3cccc(-c4ccncc4)c3)c2[C@@H]1CCO	-0.764% (inactive)
CCS(=O)(=O)Nc1ccc2c(c1)C(=O)N(C)[C@H]1CC[C@@H](CC(=O)N3CCCCC3)O[C@H]1CO2	-0.234% (inactive)
CO[C@@H]1CN(C)C(=O)c2ccc(NC(C)=O)cc2OC[C@@H](C)N(CC2CC2)C[C@H]1C	2.5% (inactive)

Structure (SMILES)	inhibition
CN(C)CC(=O)Nc1ccc2c(c1)[C@H]1C[C@@H](CC(=O)NCc3ccc(Cl)cc3)O[C@@H](CO)[C@H]1O2	-0.979% (inactive)
CN1CCN(C(=O)C[C@@H]2CC[C@@H]3[C@@H](COc4ccc(NC(=O)c5ccc(F)c(F)c5)cc4C(=O)N3C)O2)CC1	-0.587% (inactive)
O=C(C[C@H]1CC[C@@H]2[C@H](COC[C@H](O)CN2Cc2ccccc2F)O1)NC1CCC1	1.48% (inactive)
CNC(=O)C[C@@H]1CC[C@@H]2[C@@H](COc3ccc(NC(=O)Nc4ccccc4OC)cc3C(=O)N2C)O1	-0.148% (inactive)
CCCC(=O)Nc1ccc2c(c1)OC[C@H](C)N(C(=O)C1CCCC1)C[C@@H](C)[C@H](OC)CN(C)C2=O	0.661% (inactive)
COc1ccc2c3c(n(C)c2c1)[C@@H](CO)N(C(=O)CN1CCOCC1)CC31CN(C(=O)CC2CC2)C1	-1.48% (inactive)
CCCC#Cc1ccc([C@@H]2[C@@H](CO)N3C(=O)CN(C(=O)Nc4ccc(F)cc4)C[C@@H]23)cc1	-0.912% (inactive)
COc1ccc2c3c(n(C)c2c1)[C@@H](CO)N(C(C)=O)CC31CCN(C(=O)C2CC2)CC1	-0.393% (inactive)
O=C(C1CCCCC1)N1C[C@@H]2N[C@H](C1)C2c1ccc(-c2cccc(F)c2)cc1 (some centres undefined)	4.43% (inactive) and 0.21% (inactive)
CCC(=O)Nc1ccc2c(c1)C(=O)N(C)C[C@H](OC)[C@H](C)CN(CCC(F)(F)F)[C@H](C)CO2	-0.234% (inactive)
C[C@H](CO)N1C[C@H](C)[C@@H](CN(C)S(C)(=O)=O)Oc2cc(C#CC3CC3)ccc2S1(=O)=O	4.29% (inactive)
COc1ccc2c3c(n(C)c2c1)[C@@H](CO)N(C(=O)Nc1ccc(F)cc1)CC31CCN(C(=O)c2cccnc2)CC1	-1.49% (inactive)
CCC(=O)Nc1ccc2c(c1)C(=O)N(C)[C@H]1CC[C@H](CC(=O)NCC3CCCCC3)O[C@H]1CO2	-0.841% (inactive)
COc1ccc(S(=O)(=O)Nc2ccc3c(c2)C(=O)N([C@@H](C)CO)C[C@H](C)[C@@H](CN(C)C(=O)NC(C)C)OCCCC[C@H](C)O3)cc1	0.601% (inactive)
COc1ccc2c3c([nH]c2c1)[C@@H](CO)N(Cc1ccccc1)CC31CCN(Cc2cncnc2)CC1	-1.85% (inactive)
COc1ccccc1CNC(=O)C[C@H]1C[C@@H]2c3cc(NC(=O)Nc4ccccc4F)ccc3O[C@@H]2[C@H](CO)O1	-9.36% (inactive)
CO[C@@H]1CN(C)C(=O)c2ccc(NC(=O)NC(C)C)cc2OC[C@@H](C)N(Cc2ccc(-c3ccccn3)cc2)C[C@H]1C	0.434% (inactive)
O=C(c1ccncc1)N1C[C@@H]2[C@H](c3ccccc31)[C@H](CO)N2C(=O)c1ccncc1	-0.987% (inactive)
Cc1noc(C)c1S(=O)(=O)N(C)C[C@H]1OCCCC[C@H](C)Oc2ccc(NS(=O)(=O)c3ccccc3)cc2C(=O)N([C@H](C)CO)C[C@@H]1C	-0.427% (inactive)
O=C(C[C@@H]1C[C@@H]2c3cc(NS(=O)(=O)c4ccccc4)ccc3O[C@@H]2[C@@H](CO)O1)NC1CCCCC1	-0.944% (inactive)
Cc1noc(C)c1NC(=O)N[C@@H]1C=C[C@@H](CC(=O)Nc2ccccc2)O[C@H]1CO	1.04% (inactive)
CO[C@H]1CN(C)C(=O)c2ccc(NC(=O)NC(C)C)cc2OC[C@@H](C)N(C(=O)CN(C)C)C[C@H]1C	0.223% (inactive)

Structure (SMILES)	inhibition
CS(=O)(=O)Nc1ccc2c(c1)[C@@H]1C[C@H](CC(=O)NCc3ccccn3)O[C@@H](CO)[C@@H]1O2	-0.895% (inactive)
C/C=C/c1ccc2c(c1)O[C@@H](CN(C)C(=O)NC1CCCC1)[C@@H](C)CN([C@H](C)CO)S2(=O)=O	0.88% (inactive)
Cc1ccccc1-c1ccc(C2[C@@H]3CN(C(=O)C4CCCCC4)C[C@H]2N3)cc1 (some centres undefined)	40% (active) and 1.58% (inactive)
COc1ccccc1S(=O)(=O)N[C@@H]1C=C[C@H](CC(=O)NCc2cccc(F)c2)O[C@H]1CO	-0.0955% (inactive)
CCC(=O)N[C@H]1CC[C@@H](CC(=O)NCC2CC2)O[C@@H]1CO	-0.369% (inactive)
O=C(CN1CCOCC1)N1CC(=O)N2[C@H](C1)[C@H](c1ccc(/C=C/c3ccccc3)cc1)[C@@H]2CO	0.257% (inactive)
CO[C@@H]1CN(C)C(=O)c2ccc(NC(=O)c3ccccc3F)cc2OC[C@@H](C)N(CC2CCOCC2)C[C@H]1C	2.15% (inactive)
CCCNC(=O)C[C@@H]1CC[C@H]2[C@H](COc3ccc(NC(=O)CCC)cc3C(=O)N2C)O1	1.75% (inactive)
CN(C)Cc1cn(CC[C@H]2CC[C@@H](NS(=O)(=O)c3ccccc3)[C@H](CO)O2)nn1	0.714% (inactive)
O=C(C1CCOCC1)N1C[C@H]2[C@@H](c3ccccc31)[C@@H](CO)N2Cc1ccccc1	2.96% (inactive)
COc1ccc2c3c([nH]c2c1)[C@@H](CO)N(C(=O)Nc1ccc(F)cc1)CC31CN(S(C)(=O)=O)C1	-0.649% (inactive)
C[C@H](CO)N1C[C@H](C)[C@H](CN(C)C(=O)C2CC2)Oc2cc(-c3cccnc3)ccc2S1(=O)=O	0.237% (inactive)
COCC(=O)Nc1ccc2c(c1)[C@@H]1C[C@H](CC(=O)NCc3ccc(-c4ccccc4)cc3)O[C@H](CO)[C@@H]1O2	-3.13% (inactive)
COc1cccc(-c2ccc([C@@H]3[C@@H](CO)N4C(=O)CN(C(=O)C5CCCCC5)C[C@H]34)cc2)c1	-0.874% (inactive)
CO[C@@H]1CN(C)C(=O)c2cc(NC(=O)Nc3ccccc3F)ccc2OC[C@H](C)NC[C@H]1C	0.557% (inactive)
CC(C)NC(=O)N[C@@H]1CC[C@@H](CCNS(=O)(=O)Cc2ccccc2)O[C@@H]1CO	-0.501% (inactive)
COC(=O)C[C@H]1C[C@H]2c3cc(NC(=O)NC4CCCCC4)ccc3O[C@H]2[C@H](CO)O1	9.44% (inactive)
COc1ccccc1-c1cn(CC[C@@H]2CC[C@H](NC(=O)c3ccccc3F)[C@H](CO)O2)nn1	-1.5% (inactive)
O=C(Nc1ccccc1F)N1CC(=O)N2[C@H](C1)[C@H](c1ccc(C#Cc3ccc(F)cc3)cc1)[C@@H]2CO	1.34% (inactive)
O=C(NCC[C@H]1CC[C@@H](NC(=O)C2CC2)[C@H](CO)O1)c1ccc(F)cc1	-0.983% (inactive)
